# Measurements reported in PubChem BioAssay.
# Calls of active or inactive are those of the source.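 Rule for the calls, unless noted: active = viability loss from added drug above about 55%, and viability with drug at most 40%, in both replicates (limit read from the data, passing the limit was not always enough); inconclusive = both conditions met in only one replicate; inactive = neither replicate meets both conditions.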
# Experiments:
# [1] = reducers of endogenous Her2 protein level, primary screen, SKBR3 breast tumor cells, AlphaScreen, ATP viability (AID 461;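 active = Her2 level under about 52% in both replicate screens, with viability over 70% of control, limit read from the data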;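 for Her2 level: lower value means less Her2 protein in the cells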;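 for viability: percent of carrier control wells set as 100% viability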); conditions: 18-24 h, measured here: SKBR3 viability, ATP luminescence, at 10 µM
# [2] = target: Receptor tyrosine-protein kinase erbB-2 (Homo sapiens) (UniProt P04626); experiment: as above; conditions: 18-24 h, at 10 µM, stronger effect = lower value
# Receptor tyrosine-protein kinase erbB-2 (Homo sapiens), sequence (P04626 whole entry, looked up): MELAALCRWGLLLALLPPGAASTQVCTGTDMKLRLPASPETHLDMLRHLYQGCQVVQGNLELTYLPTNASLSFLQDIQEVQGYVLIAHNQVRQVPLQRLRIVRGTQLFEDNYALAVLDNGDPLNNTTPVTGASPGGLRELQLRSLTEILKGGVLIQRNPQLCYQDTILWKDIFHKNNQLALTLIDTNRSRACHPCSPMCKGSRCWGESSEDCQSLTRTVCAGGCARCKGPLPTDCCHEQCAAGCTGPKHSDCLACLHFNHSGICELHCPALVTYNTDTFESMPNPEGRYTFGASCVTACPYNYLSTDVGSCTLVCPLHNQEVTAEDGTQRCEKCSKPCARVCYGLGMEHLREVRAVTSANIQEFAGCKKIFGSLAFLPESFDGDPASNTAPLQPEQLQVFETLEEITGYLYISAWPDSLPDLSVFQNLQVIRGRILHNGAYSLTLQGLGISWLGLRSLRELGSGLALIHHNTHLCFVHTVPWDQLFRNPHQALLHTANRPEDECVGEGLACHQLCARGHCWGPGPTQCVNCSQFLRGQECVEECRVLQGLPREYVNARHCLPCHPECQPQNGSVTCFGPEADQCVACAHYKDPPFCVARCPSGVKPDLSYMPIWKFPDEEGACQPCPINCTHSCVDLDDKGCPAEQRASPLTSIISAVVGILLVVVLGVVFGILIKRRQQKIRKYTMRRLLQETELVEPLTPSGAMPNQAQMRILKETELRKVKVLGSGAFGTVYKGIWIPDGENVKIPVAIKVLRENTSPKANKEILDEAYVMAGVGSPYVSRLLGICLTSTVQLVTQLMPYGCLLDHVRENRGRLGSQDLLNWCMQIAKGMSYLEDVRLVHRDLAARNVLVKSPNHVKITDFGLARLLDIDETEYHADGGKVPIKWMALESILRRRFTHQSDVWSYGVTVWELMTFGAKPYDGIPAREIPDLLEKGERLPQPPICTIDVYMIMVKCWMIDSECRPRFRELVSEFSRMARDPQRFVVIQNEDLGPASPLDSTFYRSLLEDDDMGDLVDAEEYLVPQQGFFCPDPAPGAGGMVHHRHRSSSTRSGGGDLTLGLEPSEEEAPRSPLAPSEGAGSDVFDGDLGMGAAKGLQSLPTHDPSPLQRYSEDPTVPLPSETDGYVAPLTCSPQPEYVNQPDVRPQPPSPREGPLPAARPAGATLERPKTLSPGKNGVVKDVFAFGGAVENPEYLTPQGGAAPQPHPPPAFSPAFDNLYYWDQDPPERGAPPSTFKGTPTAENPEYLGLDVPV
# [3] = SK-BR-3 cell growth inhibitors, pilot screen, 24 h, human (AID 572;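 active = viability at or below 10% of carrier control in both of two separate runs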;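 note: compound exposure lasted between 18 and 24 h rather than exactly 24 h; 100% = carrier-treated control wells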); conditions: SK-BR-3 viability, CellTiter-Glo luminescence, at 10 µM, stronger effect = lower value
# [4] = HUVEC growth inhibition – cell-based, human, primary screen (AID 575;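 active = viability at or below 30% in both replicate assays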;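 note: 100% = median of untreated cell wells with 0.1% DMSO on each plate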); conditions: HUVEC proliferation, CellTiter-Glo luminescence, 72 h; at 10 µM; stronger effect = lower value
# How it was run: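 Timing: 72 h treatment at 37 °C; material: HUVEC primary cells; technique: CellTiter-Glo luminescence measuring cellular ATP; controls: vehicle and MePR control wells; measure: percent of median DMSO-control luminescence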
# [5] = growth inhibitors of H69AR lung tumor, primary screen, human, duplicate replicates (AID 580;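 active = viability at or under a set limit in both replicates, limit being median viability minus 3 SD, cut at about 48% in these data, passing the limit was not always enough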;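 note: 100% = mean luminescence of untreated wells and 0% = no signal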); conditions: H69AR lung tumor cells viability, ATP luminescence, 72 h; at 10 µM; stronger effect = lower value
# [6] = reversal of MRP1-mediated doxorubicin resistance, pilot screen, H69AR cells, doxorubicin co-treatment (AID 601); conditions: CellTiter-Glo, 72 h, at 10 µM; for differential viability (reversal): stronger effect = higher value
# [7] = 384-well plate pilot, post-Golgi transport modulator project, inhibition of yeast transport mutant growth (AID 636; in the data active = inhibition above about 31%); conditions: absorbance 615 nm, about 18 h, stronger effect = higher value
# [8] = growth suppression of yeast trafficking mutant, preliminary HTS, modulators of trafficking downstream of Golgi apparatus project, 1536-format plate, OD 615 nm (AID 637; in the data active = inhibition above about 30%); conditions: yeast transport mutant growth, absorbance 615 nm, 18 h; stronger effect = higher value
# [9] = H69AR cells + 2 uM doxorubicin, measured here: viability with 2 uM doxorubicin, stronger effect = lower value
# [10] = H69AR cells, compound alone cytotoxicity
SMILES,viability [1] [%],Her2 level [2],viability [3],viability [4],viability [5],differential viability (reversal) ([6]; H69AR cells + 2 uM doxorubicin),"viability [6, 9] [%]","viability [6, 10] [%]",inhibition [7],inhibition [8]
CC(C)c1cc(C(=O)NCc2ccco2)no1,101,99.5% (inactive),101% (inactive),84.3% (inactive),80.4% (inactive),5.93% (inactive),74.5,80.4,0.13% (inactive),-2.83% (inactive)
COC(=O)CNC(=O)c1c(C)cc(=O)oc1C,89.5,104% (inactive),89.5% (inactive),90.3% (inactive),97.1% (inactive),5.65% (inactive),91.4,97.1,-4.27% (inactive),-8.55% (inactive)
O=C(N1CCCCCC1)N1CCN(S(=O)(=O)N2CCCCC2)CC1,101,91.5% (inactive),101% (inactive),99.5% (inactive),94% (inactive),-5.71% (inactive),99.7,94,-2.76% (inactive),-2.26% (inactive)
COc1ccc(C(=O)N(CCN2CCOCC2)CC(=O)NC2CCCC2)cc1OC,83.5,106% (inactive),83.5% (inactive),111% (inactive),91.6% (inactive),-0.805% (inactive),92.4,91.6,-0.8% (inactive),8.36% (inactive)
CC(=O)N1CCC(N(C(=O)Nc2ccc(C)c(C)c2)C2CCCC2)CC1,92,102% (inactive),92% (inactive),90.4% (inactive),85.6% (inactive),-3.42% (inactive),89.1,85.6,-1.54% (inactive),-5.33% (inactive)
Cc1ccccc1-n1c(=O)cc(N2CCN(C(=O)c3ccco3)CC2)[nH]c1=O,86,100% (inactive),86% (inactive),100% (inactive),98.3% (inactive),9.79% (inactive),88.5,98.3,0.77% (inactive),0.17% (inactive)
Nc1c(S(=O)(=O)c2cccs2)c2nc3ccccc3nc2n1CC1CCCO1 (stereo not given),79.5,89.5% (inactive),79.5% (inactive),85.2% (inactive),85.9% (inactive),4.9% (inactive),81,85.9,-2.21% (inactive),-1.33% (inactive)
Cc1ccc(Cl)cc1N1CCN(C(=O)C2CCCN(S(=O)(=O)c3cnc[nH]3)C2)CC1 (stereo not given),86.5,99.5% (inactive),86.5% (inactive),69.8% (inactive),83.8% (inactive),5.75% (inactive),78,83.8,-2.93% (inactive),-2.62% (inactive)
O=C(Nc1nc2c(s1)CCc1ccccc1-2)c1cccs1,102,74% (inactive),102% (inactive),72.2% (inactive),82.9% (inactive),-4.96% (inactive),87.9,82.9,-3.33% (inactive),8.41% (inactive)
O=C(CSc1ncnc2c1cnn2-c1ccccc1)Nc1ccccc1,96,88% (inactive),96% (inactive),63.1% (inactive),79.7% (inactive),7.43% (inactive),72.2,79.7,-7.95% (inactive),2.22% (inactive)
COc1cccc2cc(C(=O)C3=C(O)C(=O)N(CCCN4CCOCC4)C3c3ccncc3)oc12 (stereo not given),98,142% (inactive),98% (inactive),110% (inactive),96.8% (inactive),-2.74% (inactive),99.6,96.8,-5.19% (inactive),-5.5% (inactive)
COc1cccc(-c2nnc(SCC(=O)N3CCCc4ccccc43)o2)c1,93.5,87.5% (inactive),93.5% (inactive),60.4% (inactive),90.6% (inactive),4.79% (inactive),85.8,90.6,-4.61% (inactive),-3.33% (inactive)
Cc1ccccc1NC(=O)CSc1nc(N)c(C#N)c(-c2cccs2)c1C#N,115,77% (inactive),115% (inactive),72.3% (inactive),30.2% (active),3.09% (inactive),27.1,30.2,-9.32% (inactive),6.83% (inactive)
CC(=O)C1=C(O)C(=O)N(Cc2ccco2)C1c1ccc(F)cc1 (stereo not given),102,110% (inactive),102% (inactive),123% (inactive),109% (inactive),8.52% (inactive),100,109,1.07% (inactive),-5% (inactive)
Cc1c(C(=O)OCC(C)(C)CN(C)C)oc2ccccc12,122,95% (inactive),122% (inactive),101% (inactive),92.4% (inactive),8.07% (inactive),84.3,92.4,-6.8% (inactive),-4.6% (inactive)
CCC(=O)Nc1ccc(F)c(Cl)c1,108,99% (inactive),108% (inactive),97.9% (inactive),94.7% (inactive),3.67% (inactive),91.1,94.7,-6.53% (inactive),3.71% (inactive)
Cc1nnc2n(Cc3ccccc3)c(=O)c3c4c(sc3n12)COC(C(C)C)C4 (stereo not given),124,69% (inactive),124% (inactive),82.5% (inactive),76.2% (inactive),17% (inactive),59.2,76.2,-7.6% (inactive),11.9% (inactive)
CC(C)(C)N(Cc1cc2ccccc2[nH]c1=O)C(=O)C1CCCCC1,104,118% (inactive),104% (inactive),69.4% (inactive),86.1% (inactive),3.29% (inactive),82.8,86.1,-3.2% (inactive),-7.21% (inactive)
COc1ccc(Nc2nc(OC)nc(N3CCN(c4ccc(OC)cc4)CC3)n2)cc1,123,98% (inactive),123% (inactive),66.7% (inactive),71.3% (inactive),-5.71% (inactive),77,71.3,-6.27% (inactive),-3.06% (inactive)
Cc1noc(C)c1CSc1nnc2n(-c3ccccc3)c(=O)c3ccccc3n12,72.5,75.5% (inactive),72.5% (inactive),105% (inactive),81.7% (inactive),-18.9% (inactive),101,81.7,2.31% (inactive),-5.83% (inactive)

SMILES,viability [1] [%],Her2 level [2],viability [3],viability [4],viability [5],differential viability (reversal) ([6]; H69AR cells + 2 uM doxorubicin),"viability [6, 9] [%]","viability [6, 10] [%]",inhibition [7],inhibition [8]
Cc1cc(C)n2cc(CSc3nnnn3C)nc2n1,84.5,92% (inactive),84.5% (inactive),87.8% (inactive),85.7% (inactive),-0.355% (inactive),86,85.7,0.51% (inactive),6.17% (inactive)
Nc1ncnc2nc(SCCN3CCCCC3)[nH]c12,119,88% (inactive),119% (inactive),102% (inactive),100% (inactive),3.13% (inactive),97.3,100,3.29% (inactive),-5.32% (inactive)
O=C(CSc1nnc(-c2cccs2)o1)N1CCOCC1,107,92.5% (inactive),107% (inactive),99.4% (inactive),96.6% (inactive),-4.63% (inactive),101,96.6,-3.6% (inactive),-1.45% (inactive)
COC(=O)Nc1nc2c(C)cccc2s1,114,88% (inactive),114% (inactive),56.1% (inactive),85.4% (inactive),11.9% (inactive),73.5,85.4,1.18% (inactive),8.33% (inactive)
Cn1c2c(c(=O)n(C)c1=O)CN(CCCN1CCOCC1)CN2,100,86.5% (inactive),100% (inactive),106% (inactive),108% (inactive),7.39% (inactive),101,108,-5.26% (inactive),-5.27% (inactive)
O=C(CSc1nc2ncccc2[nH]1)Nc1ccc2c(c1)OCCO2,108,118% (inactive),108% (inactive),85.6% (inactive),82% (inactive),-0.395% (inactive),82.4,82,-2.86% (inactive),-0.82% (inactive)
CCN(CC(=O)Nc1ccc(S(N)(=O)=O)cc1)S(=O)(=O)c1cc(C)ccc1OC,76.5,105% (inactive),76.5% (inactive),109% (inactive),114% (inactive),14.4% (inactive),99.2,114,-3.55% (inactive),-1.67% (inactive)
CCn1nc(NC(=O)c2cccnc2)c2cc3ccccc3nc21,90,70.5% (inactive),90% (inactive),84.4% (inactive),89.8% (inactive),15.2% (inactive),74.6,89.8,-8.38% (inactive),-3.17% (inactive)
CN1C(=S)SC(C)(NO)C1(C)C (stereo not given),90,95.5% (inactive),90% (inactive),97% (inactive),104% (inactive),5.95% (inactive),98.4,104,-0.27% (inactive),-9.52% (inactive)
CCOC(OCC)P(=O)(C(C)C)C(C)C,87,87% (inactive),87% (inactive),103% (inactive),91.8% (inactive),3.12% (inactive),88.6,91.8,-1.17% (inactive),-5.08% (inactive)
CCCN1C2CCCC1CC(NC(=O)c1ccccc1F)C2 (stereo not given),99,96.5% (inactive),99% (inactive),94.2% (inactive),106% (inactive),19.6% (inactive),86,106,-4.93% (inactive),5.4% (inactive)
CCOC(=O)COc1ccc(C2NC(C(=O)O)CS2)cc1 (stereo not given),94.5,102% (inactive),94.5% (inactive),83.4% (inactive),102% (inactive),5.91% (inactive),96.3,102,-3.03% (inactive),-7.5% (inactive)
CCOC(=O)c1c(NC(=O)c2cccs2)sc2c1CCN(C(=O)OCC)C2,174,13% (active),174% (inactive),6.86% (active),23.3% (active),-2.25% (inactive),25.5,23.3,0.39% (inactive),-1.8% (inactive)
c1ccn2c(SCc3cn4ccsc4n3)nnc2c1,104,93.5% (inactive),104% (inactive),104% (inactive),110% (inactive),14% (inactive),95.7,110,-8.49% (inactive),3.49% (inactive)
CCOC(=O)Nc1ccc2c(CN3C(=O)NC4(CCCC4)C3=O)cc(=O)oc2c1,89.5,92.5% (inactive),89.5% (inactive),89.2% (inactive),88.3% (inactive),-1.09% (inactive),89.4,88.3,-6.58% (inactive),-0.16% (inactive)
COc1cc(Br)cc(/C=N/c2ncn[nH]2)c1O,134,89% (inactive),134% (inactive),35.2% (inactive),86.6% (inactive),-17.5% (inactive),104,86.6,-4.81% (inactive),-3.44% (inactive)
Cc1nc2sc(C(c3cccc(F)c3)N3CCCCC3)c(O)n2n1 (stereo not given),109,80% (inactive),109% (inactive),95.1% (inactive),99.5% (inactive),10.9% (inactive),88.6,99.5,-4.79% (inactive),-4.92% (inactive)
CCN(CC)c1ccc(-c2nn3c(-c4cccnc4)nnc3s2)cc1,91.5,64% (inactive),91.5% (inactive),37% (inactive),10.9% (active),-4.5% (inactive),15.4,10.9,-5.92% (inactive),-7.1% (inactive)
CCCCOc1ccccc1C(=O)NCCCC(=O)O,92.5,80.5% (inactive),92.5% (inactive),95.4% (inactive),87.1% (inactive),7.52% (inactive),79.6,87.1,-4.08% (inactive),-0.55% (inactive)
CC1CCN(CCCNC(=O)c2cn(C)c3ccc(S(=O)(=O)N4CCCC4)cc3c2=O)CC1,90.5,80% (inactive),90.5% (inactive),96.9% (inactive),91% (inactive),3.01% (inactive),88,91,-6.76% (inactive),1% (inactive)
